Assay results taken from the EternaBench riboswitch data.

System: MS2 coat protein
Test: apparent Kd, MS2 coat protein; higher = weaker binding; RNA-MaP array; FMN 200 µM where present
Procedure, shortened: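 Designs on Illumina sequencing-chip clusters, transcribed by stalled E. coli RNA polymerase, were exposed to SNAP-549-labelled MS2 coat protein in doubling steps from 0.7 or 1.5 nM up to 3 µM, without and then with constant ligand. The buffer held 100 mM Tris-HCl pH 7.5, 80 mM KCl, 4 mM MgCl2, BSA, DTT, yeast tRNA and Tween-20. Apparent Kd values are medians of filtered per-cluster binding-curve fits to green signal normalised to red-channel RNA signal and control-cluster median Fmax.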

[1] = designed as: OFF switch for flavin mononucleotide, no ligand
[2] = ligand present: flavin mononucleotide, designed as: OFF switch for flavin mononucleotide
[3] = designed as: ON switch for flavin mononucleotide, no ligand
[4] = ligand present: flavin mononucleotide, designed as: ON switch for flavin mononucleotide

| Sequence | apparent Kd [1] | apparent Kd [2] | apparent Kd [3] | apparent Kd [4] |
| --- | --- | --- | --- | --- |
| GGAUAGGACAGAGGAUAUACGUACUAGAGAUACUAGCAAAAUUUCCUCACAUGAGGAUCACCCAUGUAGAAGGCUGUCCUAUCG | 21.4 nM | 563 nM |  |  |
| GGAUAGGACAGAGGAUAUACGUGCUAGAGAUACUAGCAAAAUUUCCACACAUGAGGAUCACCCAUGUAGAAGGCUGUCCUAUCG |  | 7.57 nM |  |  |
| GGAUAGGACAGAGGAUAUACGUGCUAGAGAUACUAGCAAACUUUCCUCACAUGAGGAUCACCCAUGUAGAAGGCUGUCCUAUCG | 21.1 nM | 483 nM |  |  |
| GGAUAGGACAGAGGAUAUACGUGCUAGAGAUACUAGCACAAUUUCCUCACAUGAGGAUCACCCAUGUAGAAGGCUGUCCUAUCG | 6.08 nM | 26.3 nM |  |  |
| GGAUAGGACAGAGGAUAUACGUGCUAGAGAUACUAGCUAAUAAUCCUUACAUGAGGAUCACCCAUGUAGAAGGCUGUCCUAUCG | 20 nM | 45.1 nM |  |  |
| GGAUAGGACAGAGGAUAUACGUGCUAGAGAUACUCGCAAAAUUUCCUCACAUGAGGAUCACCCAUGUAGAAGGCUGUCCUAUCG | 93 nM | 436 nM |  |  |
| GGAUCCAACACAGGAUAUGCUGGACUUUGUCCAGCAGAAGGGUGACAUGAGGAUCACCCAUGUAAUAGGAUCCAUAUAUUUAAU |  |  | 624 nM | 198 nM |
| GGAUCCAUCACAGGAUAUGCUGGACUUUGUCCAGCAGAAGGGUGAAACAUGAGGAUCACCCAUGUAUGGAUCCAUAUAUUUAAU |  |  | 327 nM | 393 nM |
| GGAUCGAAAGUGAGGAUAUACCACUGGAUACAGUGGUAGAAGGCACAUGAGGAUCACCCAUGUCCUUACGAUCC | 20.8 nM | 117 nM |  |  |
| GGAUCGAAUGUGAGGAUAUGCUGGUCCUUGGAUCAGCAGAAGGCACAUGAGGAUCACCCAUGUCCUCUCGGUCC | 248 nM | 458 nM |  |  |
| GGAUCGAGUGUGAGGAUAUGCUGGUCGUAAGAUCAGCAGAAGGCACAUGAGGAUCACCCAUGUGAAAACGGUCC | 24.7 nM | 164 nM |  |  |
| GGAUGACAAAGUCAUCCAAAUCGAACAUGAGGAUCACCCAUGUAGGAUAUCCUACUGAAACAGUAGGAGAAGGACAUGUGCUUU | 52.9 nM | 157 nM |  |  |
| GGAUGACAAAGUCAUCCUAAACGAACAUGAGGAUCACCCAUGUAGGAUAUGCUUCUCAAAGAGAAGCAGAAGGACAUGUGCCUU | 35.1 nM | 276 nM |  |  |
| GGAUGACAAAGUCAUCCUAAACGAACAUGAGGAUCACCCAUGUAGGAUAUGGUACUCAAAGAGUACCAGAAGGACAUGUGCCUU | 33.7 nM | 200 nM |  |  |
| GGAUGACAAAGUCAUCCUAUUCGAACAUGAGGAUCACCCAUGUAGGAUAUGCUACAGAAACUGUAGCAGAAGGACAUGUGCUUU | 34.1 nM | 151 nM |  |  |
| GGAUGACAUAGUCAUCAGUAACGAACAUGAGGAUCACCCAUGUAGGAUAUGCUACUCAACGAGUAGCAGAAGGACAUGUGUCUU | 27.4 nM | 135 nM |  |  |
| GGAUUACAUGAGGAUCACCCAUGUGAGGAUAUCGAUGUCCUAGGUCAAGUGCGGGACUCGAGAAGGCACUUGGA | 52.4 nM | 28.9 nM |  |  |
| GGAUUACAUGAGGAUCACCCAUGUGAGGAUAUCGAUGUCCUCAAUAAAGUGCGGGACUCGAGAAGGCACUUGGA | 63 nM | 83 nM |  |  |
| GGCAGACAUGAGGAUCACCCAUGUCAGGAUAUUAGGCGAUCGUCGAUAGACGAUAGCCUGAGAAGGGACAUGCC | 23.8 nM | 54.1 nM |  |  |
| GGCAGACAUGAGGAUCACCCAUGUCGGCCGUUAGGAGGAUAUCGGUGAUAUCUGUCUCGCCGAGAAGGUUUAAUUA |  |  | 11.5 nM | 12.1 nM |
| GGCAUACAUGAGGAUCACCCAUGUAACCUGCACUAAGGAUAUGGCGUGGCCCAUGGCUACCCAGAAGGUAGAUAAA |  |  | 136 nM | 195 nM |

| Sequence | apparent Kd [1] | apparent Kd [2] | apparent Kd [3] | apparent Kd [4] |
| --- | --- | --- | --- | --- |
| GGCCCGCGCGUGAGGAUAUGCUGAUACUAGGAUCAGCAGAAGGCACAUGAGGAUCACCCAUGUCCAACUUGUCU | 28.9 nM | 36.4 nM |  |  |
| GGCCGGGCAGGAUAUACAUGAGGAUCACCCAUGUAUAUCCUUCAGCAUGGAUCCUCAUGUAGAAGGGCCCGGCC | 13.2 nM | 11.9 nM |  |  |
| GGCGAACAGGCUAACAUGAGGAUCACCCAUGUGGACUCAUGGUAGGAUAUCGGGAAGGAGGAAACCGAGAAGGGCCGGUGAGCG |  |  | 158 nM | 39.5 nM |
| GGCGAACGGGCUAACAUGAGGAUCACCCAUGUGGACUCAUGGUAGGAUAUGCUGUACAAAGUACAGCAGAAGGGCCGGUGAGCC |  |  | 142 nM | 445 nM |
| GGCGAUCAGGCUAACAUGAGGAUCACCCAUGUGGACUCAUGGUAGGAUAUGCUGUACUUUGUACAGCAGAAGGGCCGGAGAGCC |  |  | 46.1 nM | 187 nM |
| GGCGGCGCGGGCCACCGCAGGGCCAGAAGGACAUGAGGAUCACCCAUGUGGCAGGACAGGGCGGUGUAGGAUAUGGCAGGCUGG | 8.35 nM | 10.6 nM |  |  |
| GGCGUGUUAGGAUAUCGCGGCGGCGGCGUUUGUUGUUGUUGUGAGAAGGAACAUGAGGAUCACCCAUGUGUGCC | 62.7 nM | 295 nM |  |  |
| GGCUCAGUGACAUGAGGAUCACCCAUGUGGCUCAUUCAACGCAGAAGGCACAAGGGAACACCUCGUGAGGAUAUGCAAGUAGAC |  |  | 367 nM | 36.7 nM |
| GGCUCCGCUCGAGGAUAUAGCUGCAUGUAGUGUCCUGAGGCACAUGAGGAUCACCCAUGUGUAGGCUAGAAGGCGACGGACACU | 8.81 nM | 26.2 nM |  |  |
| GGCUGCAAUUAUGAGGAUAUGUUCGGAUGAACAUGAGGAUCACCCAUGUGGCGAUAGCUAUCUGUGCAGAAGGUGUAGUGGUAGC |  |  | 213 nM | 61.8 nM |
| GGCUGGUGACAGCAUCCAUCAAAACAUGAGGAUCACCCAUGUAGAAGGCUGUACGGUUACCGUACAGAGGAUAUACAAUGAUGU | 14 nM | 23.9 nM |  |  |
| GGGAAGUUAGGAUAUGCUGCUCGUCACUUGCGUGAUGAGUAGCAGAAGGAACAUGAGGAUCACCCAUGUAAAAA | 31.9 nM | 37.6 nM |  |  |
| GGGACUCUAAAUGGGCUGUCGACAUAGGAUAUGAUGUGCGACAUGAGGAUCACCCAUGUAACGAAUUAGAAGGGUGUAGGCAUG |  |  | 574 nM | 173 nM |
| GGGAGGUCAGGAUAUGCAUGGCGGGACUUGCGUCGUGGCGUGCAGAAGGGACAUGAGGAUCACCCAUGUGGAGA | 127 nM | 252 nM |  |  |
| GGGCAACAUGAGGAUCACCCAUGUCAGGAUAUCGGGCCCGGGCCGAAAGGCCCGGGCCCGAGAAGGGACAGCCC | 21.3 nM | 21.6 nM |  |  |
| GGGCAUAUUACAUGAGGAUCACCCAUGUCAGAAAGGGUAAUCAGAAGGUACUAUUAGAGAAAGAGUAAGGAUAUGAUUAUGCCC |  |  | 486 nM | 40.6 nM |
| GGGCCAACAUGAGGAUCACCCAUGUAGGAUAUCGCUAUUGUAAUCAUGAAACAUGAUUACAAUAGCGAGAAGGACAUAUGCAAA | 7 nM | 7.7 nM |  |  |
| GGGCGUUGGGAGAAGGUACAUUAAAUUAGUUUAACAUGAGGAUCACCCAUGUAAGGAUAUCCCAUCGUGUAAUAUUAUACAGCC | 11 nM | 13.8 nM |  |  |
| GGGCUGUCAGGAUAUCCCGGGUUUGGGUAAACCCGGGCCCGGGAGAAGGGACAUGAGGAUCACCCAUGUGGCCC | 32.1 nM | 31.8 nM |  |  |
| GGGUAACAUGAGGAUCACCCAUGUGAGGAUAUCCUAGGGAUGGAAGCUCGGCCAACCAGGAGAAGGUACUAAAG | 73.9 nM | 131 nM |  |  |
| GGGUACACCGGAGGAUAUCAUGUAAAUACAUGAGGAUCACCCAUGUCGAUGGAGACAUCGGAGAUUGAGAAGGCCGAUGUACCG |  |  | 155 nM | 9.1 nM |
